# FID counter: compounds displacing fluorescent DNA intercalator, primary screen, artefact control for HCV NS3 helicase inhibitor project, biochemical, FID fluorescence; AID 1845, 2009; DNA fluorescent intercalator displacement; 290,000 compounds, 0.17% hits; inhibition, % at 7.9 µM; in the data active = inhibition above about 37%;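 note: 0% = vehicle and 100% = reference compound; higher means more ethidium bromide displaced from hairpin DNA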
# Apaf-1 inh: inhibitors of human Apaf-1 apoptosome, primary screen, biochemical, DEVD-Rh110 fluorescence, uHTS | Apoptotic protease-activating factor 1 (Homo sapiens), O14727 | reconstituted apoptosome caspase-3 activity | inhibition, % at 20 µM | 330,000 compounds, 0.71% hits; active = inhibition of at least 40% at 20 µM;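 note: plate controls were DMSO wells for no effect and DEVD-CHO caspase inhibitor wells for full effect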
#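 Material: biochemical Apaf-1 apoptosome reconstitution. Medium: Hepes buffer, pH 7.5. Also added: cytochrome c activation, bis-DEVD rhodamine 110 substrate. Timing: 30 min compound preincubation, 50 min activation, room temperature. Measured by: rhodamine 110 fluorescence at Ex 480/Em 540 nm.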
# UBC13 inh: UBC13 polyubiquitin chain formation inhibitors, primary screen, biochemical, TR-FRET, uHTS; 330,000 compounds, 0.47% hits; AID 485273, 2010; Ubiquitin-conjugating enzyme E2 N (Homo sapiens), P61088; inhibition, % at 20 µM; in the data active = inhibition above about 45%, passing the limit was not always enough; inconclusive = no clear call, values can overlap the other calls
# RAD52 inh: RAD52 DNA annealing inhibitors, primary screen, biochemical, FRET, single point, set 2; DNA repair protein RAD52 homolog (Homo sapiens), P43351; recombinant RAD52 DNA annealing, FRET fluorescence; inhibition, % at 18.7 µM; 360,000 compounds, 0.46% hits;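 active = every replicate showing at least 50% inhibition; inconclusive = mean inhibition at least 50% but not in every replicate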
# Neddylation inh: inhibitors of cullin neddylation, primary screen, biochemical, TR-FRET, uHTS, NAE and Ubc12. calls only at 25 µM. 360,000 compounds, 0.58% hits; in the data active = inhibition above about 36%
# RAD54 branch: inhibitors of human RAD54 branch migration, primary screen, biochemical, fluorescence, single point; DNA repair and recombination protein RAD54-like (Homo sapiens), Q92698; RAD54 Holliday junction branch migration, FAM/BHQ fluorescence; inhibition, % at 10.4 µM; 360,000 compounds, 0.14% hits;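 active = mean normalized replicate activity at least 40 and at least half of replicates scoring 40 or more; inconclusive = only one of the two criteria met; inactive = mean below 40 and under half of replicates reaching 40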;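 note: 0% = median of neutral control wells and 100% = median of positive control wells; inhibitors cause a drop in the FAM fluorescence signal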
# Target sequence (Q92698 whole entry, looked up): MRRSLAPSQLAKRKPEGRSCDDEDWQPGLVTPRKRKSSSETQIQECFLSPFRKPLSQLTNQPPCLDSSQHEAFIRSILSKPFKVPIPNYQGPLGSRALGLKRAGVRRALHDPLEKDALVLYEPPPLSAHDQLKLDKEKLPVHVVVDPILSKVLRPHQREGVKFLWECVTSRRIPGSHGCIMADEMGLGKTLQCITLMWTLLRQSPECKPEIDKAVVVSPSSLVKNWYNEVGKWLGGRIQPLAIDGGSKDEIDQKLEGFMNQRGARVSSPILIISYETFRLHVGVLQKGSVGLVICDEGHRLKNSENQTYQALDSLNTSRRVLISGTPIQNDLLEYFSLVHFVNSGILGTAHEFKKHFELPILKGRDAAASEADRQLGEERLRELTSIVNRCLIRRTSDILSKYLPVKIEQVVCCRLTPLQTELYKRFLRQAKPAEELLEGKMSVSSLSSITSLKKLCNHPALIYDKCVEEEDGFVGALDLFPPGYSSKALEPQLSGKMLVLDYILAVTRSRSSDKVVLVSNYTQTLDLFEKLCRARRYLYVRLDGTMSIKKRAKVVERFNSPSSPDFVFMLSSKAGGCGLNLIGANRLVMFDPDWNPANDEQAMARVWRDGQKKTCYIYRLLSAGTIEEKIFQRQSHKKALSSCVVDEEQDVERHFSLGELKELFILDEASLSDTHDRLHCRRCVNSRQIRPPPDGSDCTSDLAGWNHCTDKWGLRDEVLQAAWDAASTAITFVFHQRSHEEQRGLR
# DNA binding: DNA binding of candidate compounds, dose response, artefact control for RAD54 inhibitor project, biochemical, fluorescence polarization, cherry-pick; AC50, µM (titrated, usually from 35 µM), for the others: at the top dose activity change, negative = DNA binding; Acridine orange-DNA displacement, 20 min; shares compounds with RAD54 branch; 460 compounds, 8% hits;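 active = signal drop giving an AC50 within twice the top valid tested concentration of each sample, actives reach about 35 µM in these data; inactive = activity opposite to expected, plus the rest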;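 note: polarization loss reports compound binding to salmon sperm DNA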
# * hit, by the source's call; i = inactive; ? = inconclusive; nt = no result given. A selection: hits, their analogues and other compounds. The true share with any hit is near 1.6%.
SMILES,FID counter,Apaf-1 inh,UBC13 inh,RAD52 inh,Neddylation inh,RAD54 branch,DNA binding
CCN(CC)CCCNC(=O)c1cc2c(-c3ccc(Cl)cc3)nn(C)c2s1,35,38,39,45,nt,?,6%
Cn1cc(/C=N/NC(=O)c2cc3cc(Br)ccc3o2)c2ccccc21,-9,0,4,-6,i,-6,nt
COc1ccc(NC(=O)Nc2ccc3c(c2)OC[C@H](C)NC[C@@H](C)[C@@H](OC)CN(C)C3=O)cc1,nt,nt,nt,-7,nt,8,nt
CN(C)C(=O)c1ccc(-c2ccc3c(c2)[C@@H]2[C@@H](CCN2C(=O)c2ccc4c(c2)OCO4)[C@@H](CO)N3)cc1,nt,nt,nt,nt,nt,-3,nt
O=C(Nc1ccc2c(c1)OCO2)c1cc(-c2ccncc2)nc2ccccc12,-16,1,-1,12,i,?,3%
Cc1nc2nc(C)c(C)nc2nc1C,nt,nt,nt,-3,i,56*,10%
CN(C)C(CNC(=O)CCCN1C(=O)c2cccc3cccc(c23)C1=O)c1ccccc1 (stereo not drawn),2,6,43,18,i,57*,1%
C[C@H](CO)N1C[C@H](C)[C@H](CN(C)C(=O)C2CCC2)Oc2cc(C#Cc3ccncc3)ccc2S1(=O)=O,nt,nt,nt,-17,nt,-3,nt
CCC(=O)N(Cc1cc2cc(OC)ccc2[nH]c1=O)c1cc(C)ccc1C,-7,9,2,nt,i,?,9%
COCCCNC(=S)Nc1ccc2nc(N3CCOCC3)cc(C)c2c1,-10,1,-1,-7,i,6,nt
CCOc1ccc2[nH]c3c(NCCN(C)C)ncnc3c2c1,25,2,16,65*,nt,?,0%
CC(C)C#Cc1ccc([C@@H]2[C@H]3CN(C(=O)NC4CCCCC4)CC(=O)N3[C@H]2CO)cc1,nt,nt,nt,-2,nt,nt,nt
CCCCN(CC)CCCNC(=S)Nc1ccc2nc(N3CCN(CC)CC3)cc(C)c2c1,52*,16,-1,90*,i,71*,0%
CCCNC(=O)N1CC2(C1)CN(C(=O)CC1CC1)[C@@H](CO)c1c2c2ccc(OC)cc2n1C,nt,nt,nt,12,nt,nt,nt
COc1ccc2c(c1)c1ncn(CCN3CCNCC3)c(=O)c1n2C,10,-15,20,22,nt,nt,nt
CCCN(C)C[C@@H]1Oc2ncc(C#CC3(O)CCCC3)cc2C(=O)N([C@H](C)CO)C[C@@H]1C,nt,nt,nt,-6,nt,-1,nt
C[C@H]1CN([C@@H](C)CO)C(=O)Cc2cc(NC(=O)Nc3cccc4ccccc34)ccc2O[C@@H]1CN(C)C(=O)Nc1ccc2c(c1)OCO2,nt,nt,nt,1,nt,-14,nt
O=C(Nc1ccc2c(c1)OCO2)C(=O)c1c[nH]c2ccccc12,-3,-15,-3,-11,i,-13,nt
CC(=O)N1CC2(C1)[C@@H](c1ccc(-c3cccc(F)c3)cc1)[C@@H](CO)N2CC1CCCC1,nt,nt,nt,-36,nt,nt,nt
COc1ccc2oc(C(=O)NCc3ccccc3CN3CCCC3)c(C)c2c1,nt,21,14,-14,nt,5,nt
COc1cccc(NC(=O)N2CC3(C2)[C@H](c2ccccc2)[C@@H](CO)N3C(=O)C2CCCC2)c1,nt,nt,nt,-98,nt,nt,nt
NC1CCN(c2c(F)cc3c(=O)c(C(=O)O)cn(C4CC4)c3c2Cl)C1 (stereo not drawn),-1,-5,-8,-10,i,?,8%
CCCNC(=O)N1C[C@@H](O)COC[C@H]2O[C@@H](CC(=O)N[C@@H]3CCN(Cc4ccccc4)C3)CC[C@@H]21,nt,nt,nt,-4,nt,0,nt
CN1CCN(c2ccc(CNC(=O)C3Cc4c(-c5ccc(Cl)cc5)ccnc4O3)cc2)CC1 (stereo not drawn),nt,nt,nt,43,i,?,-11%
O=C(Nc1cccc(Cl)c1)c1cc(S(=O)(=O)N2CCOCC2)cs1,-7,1,12,-9,i,50*,-12%
SMILES,FID counter,Apaf-1 inh,UBC13 inh,RAD52 inh,Neddylation inh,RAD54 branch,DNA binding
CN1CCN(CCCNC(=O)c2cc3c(-c4ccc(Cl)cc4)nn(C)c3s2)CC1,29,43*,46*,28,nt,61*,3%
C#CCOCCOCCOCCNc1nc(N2CCN(C(=O)[C@H](CCC(=O)O)n3cc(C(N)Cc4ccc(O)cc4)nn3)CC2)nc(N2CCN(C(=O)[C@H](Cc3cc4ccccc4[nH]3)n3cc(C(N)[C@H](C)CC)nn3)CC2)n1 (stereo partly drawn),20,7,13,nt,i,0,nt
c1ccc2c(c1)oc1c(Nc3ccc(CN4CCOCC4)cc3)ncnc12,5,0,-3,nt,i,54*,-23%
COc1ccc2c3c([nH]c2c1)[C@H](CO)N(C(=O)c1ccccc1)CC31CCN(C(=O)CC2CC2)CC1,nt,nt,nt,3,nt,nt,nt
NCCN1CCN(CCN)CC1,10,nt,nt,nt,i,50*,-11%
CCN(CC)CC(=O)Nc1cccc2c1C(=O)c1ccccc1C2=O,17,-5,-29,nt,i,70*,2%
COc1ccc2cc3cc(C(=O)NCCN4CCN(Cc5ccccc5)CC4)oc3nc2c1,28,7,11,nt,nt,11,nt
CO[C@H]1CN(C)C(=O)c2ccc(NC(=O)C3CC3)cc2OC[C@H](C)N(Cc2cccc(F)c2)C[C@@H]1C,nt,nt,nt,7,nt,nt,nt
CO[C@H]1CC[C@H]2CCN(C)C(=O)[C@H](C)CN(C)C(=O)c3cccc(C#N)c3OC[C@H]1O2,nt,nt,nt,9,nt,6,nt
C[C@@H]1CN([C@@H](C)CO)C(=O)c2cc(NC(=O)CCC(F)(F)F)ccc2O[C@@H]1CN(C)S(=O)(=O)c1ccccc1,nt,nt,nt,12,nt,0,nt
CCOC(=O)c1cnc2c(C)c(Cl)ccc2c1NCCCN1CCOCC1,54*,5,21,3,i,60*,i
O=C(C[C@H]1CC[C@H](NC(=O)Nc2ccc3c(c2)OCO3)[C@@H](CO)O1)NCc1ccc(Cl)cc1,nt,nt,nt,2,nt,-1,nt
O=C(O)C1C2C=CC(C2)C1C(=O)Nc1ccc2c(c1)OCCO2 (stereo not drawn),2,-2,-2,nt,i,1,nt
COc1cc2[nH]c(=S)nc(NCC3CCCO3)c2cc1OC (stereo not drawn),5,9,-7,7,i,-11,nt
O=C(c1ccco1)N1CCN(c2nc3ccccc3n3nnnc23)CC1,-1,20,-9,nt,i,-4,nt
C[C@@H]1CCCCO[C@H](CN(C)Cc2ccc(C(F)(F)F)cc2)[C@H](C)CN([C@H](C)CO)C(=O)c2cc(NC(=O)c3ccncc3)ccc2O1,nt,nt,nt,-2,nt,2,nt
O=C(NC1CCCC1)N1CCCCN2[C@@H](CO)[C@@H](c3ccc(/C=C/c4ccccc4)cc3)[C@@H]2C1,nt,nt,nt,10,nt,2,nt
Cc1ccc2c(c1)nnn2C1CCN(CC(=O)Nc2ccccc2N2CCOCC2)CC1,-40,8,15,nt,i,-4,nt
Cc1ccc(S(=O)(=O)N2CCOCC2)c(C)c1NS(C)(=O)=O,3,7,-21,nt,i,?,0%
